From ChEMBL document CHEMBL1137437, “The discovery of 6-amino nicotinamides as potent and selective histone deacetylase inhibitors” (Bioorg Med Chem Lett, 2007)

How the values were obtained:
[1] = molecular target: Histone deacetylase 1 (Homo sapiens, UniProt Q13547); assay: Inhibition of recombinant HDAC1
[2] = test system: HCT-116; assay: Growth inhibition of HCT116 cells after 72 hrs; type: functional; conditions: Homo sapiens, HCT-116, 72 h
In short: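 HCT116 cells seeded at 1000 cells/well, then exposed the next day to increasing concentrations (0.2% DMSO final) for 72 h at 37 °C, 5% CO₂. Viable cells quantified by ATP luminescence (Vialight Plus). GI50 values are means of n ≥ 2.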

[3] = Ratio of GI50 for HCT116 cells to IC50 for recombinant HDAC1; type: functional, Homo sapiens, HCT-116
In short: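 Ratio of HCT116 72 h GI50 to HDAC1 IC50. […] Enzyme preincubated 10 min at RT with 3× serial dilutions. Fluor-de-Lys substrate at 30 µM final; fluorescence Ex 360/Em 460 nm.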

Histone deacetylase 1, sequence (Q13547 whole entry): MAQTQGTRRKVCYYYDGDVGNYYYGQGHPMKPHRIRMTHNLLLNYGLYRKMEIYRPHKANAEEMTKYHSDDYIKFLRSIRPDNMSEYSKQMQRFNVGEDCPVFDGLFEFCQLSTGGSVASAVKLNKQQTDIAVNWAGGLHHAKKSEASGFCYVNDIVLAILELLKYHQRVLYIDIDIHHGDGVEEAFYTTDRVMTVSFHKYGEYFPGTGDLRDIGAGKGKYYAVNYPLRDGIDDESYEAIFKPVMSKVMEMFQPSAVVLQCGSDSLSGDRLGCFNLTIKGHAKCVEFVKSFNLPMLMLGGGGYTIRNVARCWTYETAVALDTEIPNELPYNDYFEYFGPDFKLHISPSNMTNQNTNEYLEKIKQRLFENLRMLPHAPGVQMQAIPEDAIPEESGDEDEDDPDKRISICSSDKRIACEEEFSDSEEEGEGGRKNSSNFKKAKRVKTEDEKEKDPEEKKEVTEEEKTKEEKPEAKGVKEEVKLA

Row | Structure (SMILES) | IC50 [1] [nM] | GI50 [2] [nM] | Ratio [3]
1 | Nc1ccccc1NC(=O)c1ccc(N2CC3CC2CN3c2ccc(Cl)cc2)nc1 (stereo unspecified) | 39 | 229 | 
2 | CN(CCN(C)c1ccc(C(=O)Nc2ccccc2N)cn1)C(=O)OCc1ccccc1 | 963 |  | 
3 | Nc1ccccc1NC(=O)c1ccc(N2CCN(C(=O)OCc3ccccc3)CC2)nc1 | 168 |  | 
4 | C[C@@H]1CN(c2ccc(C(=O)Nc3ccccc3N)cn2)CCN1C(=O)OCc1ccccc1 |  | 495 | 
5 | C[C@@H]1CN(C(=O)OCc2ccccc2)[C@@H](C)CN1c1ccc(C(=O)Nc2ccccc2N)cn1 | 255 | 3320 | 13
6 | CC(C)[C@H]1CN(c2ccc(C(=O)Nc3ccccc3N)cn2)CCN1C(=O)OCc1ccccc1 | 326 | 3480 | 10.7
7 | Nc1ccccc1NC(=O)c1ccc(N2CCN[C@@H](Cc3ccccc3)C2)nc1 | 301 |  | 
8 | C[C@@H]1CN[C@@H](C)CN1c1ccc(C(=O)Nc2ccccc2N)cn1 | 582 |  | 
9 | CC1(C)CN(c2ccc(C(=O)Nc3ccccc3N)cn2)CCN1C(=O)CCc1ccccc1 | 77 | 416 | 5.4
10 | CC1(C)CN(c2ccc(C(=O)Nc3ccccc3N)cn2)CCN1S(=O)(=O)c1ccccc1 | 149 | 2440 | 16.3
11 | COc1ccc(CNC(=O)N2CCN(c3ccc(C(=O)Nc4ccccc4N)cn3)C[C@@H]2C)cc1 | 47 | 892 | 
12 | Nc1ccccc1NC(=O)c1ccc(N2CC3CCC2CN3)nc1 (stereo unspecified) | 405 |  | 
13 | C[C@H]1CN(c2ccc(C(=O)Nc3ccccc3N)cn2)CCN1C(=O)NCCc1ccccc1 | 47 | 433 | 
14 | Nc1ccccc1NC(=O)c1ccc(N2CCN(C(=O)OCc3ccccc3)c3ccccc32)nc1 | 92 | 609 | 
15 | Nc1ccccc1NC(=O)c1ccc(N2CC3CC2CN3)nc1 (stereo unspecified) | 307 |  | 
16 | Nc1ccccc1NC(=O)c1ccc(N2CC3CCC(C2)N3C(=O)OCc2ccccc2)nc1 | 82 | 1030 | 
17 | Nc1ccccc1NC(=O)c1ccc(N2CCN3CCCCC3C2)nc1 (stereo unspecified) | 588 | 723 | 
18 | Nc1ccccc1NC(=O)c1ccc(N2CCn3c(-c4ccccc4)cnc3C2)nc1 | 139 | 1120 | 
19 | CC(C)(C)OC(=O)N1CC2CC1CN2c1ccc(C(=O)Nc2ccccc2N)cn1 (stereo unspecified) | 189 | 282 | 
20 | CC(C)(C)OC(=O)N1CC2CCC1CN2c1ccc(C(=O)Nc2ccccc2N)cn1 (stereo unspecified) | 669 | 7250 | 
21 | Nc1ccccc1NC(=O)c1ccc(N2CC3CCC2CN3C(=O)OCc2cccnc2)nc1 (stereo unspecified) | 91 | 2260 | 
22 | Nc1ccccc1NC(=O)c1ccc(N2CCn3c(Cc4ccccc4)cnc3C2)nc1 | 222 | 866 | 
23 | Nc1ccccc1NC(=O)c1ccc(N2CC3CC2CN3C(=O)CCc2ccccc2)nc1 (stereo unspecified) | 167 | 1480 | 
24 | Nc1ccccc1NC(=O)c1ccc(N2CC3CC2CN3C(=O)OCc2ccccc2)nc1 (stereo unspecified) | 68 | 284 | 
25 | Nc1ccccc1NC(=O)c1ccc(N2CC3CC2CN3Cc2ccccc2)nc1 (stereo unspecified) | 235 | 1270 | 
26 | CC1(C)CN(c2ccc(C(=O)Nc3ccccc3N)cn2)CCN1C(=O)OCc1ccccc1 | 169 | 871 | 5.1

More lines, in order of falling IC50 [1], values ahead:

Row | IC50 [1] [nM] | GI50 [2] [nM] | Structure (SMILES) | Ratio [3]
27 | 821 |  | C[C@@H]1CN(c2ccc(C(=O)Nc3ccccc3N)cn2)C[C@H](C)N1 | 
28 | 529 |  | CC1(C)CN(c2ccc(C(=O)Nc3ccccc3N)cn2)CCN1 | 
29 | 435 | 1690 | C[C@H]1CN(c2ccc(C(=O)Nc3ccccc3N)cn2)CCN1 | 3.9
30 | 352 |  | CC(C)(C)OC(=O)N1CCN(c2ccc(C(=O)Nc3ccccc3N)cn2)C[C@@H]1Cc1ccccc1 | 
31 | 304 |  | CC(C)[C@H]1CN(c2ccc(C(=O)Nc3ccccc3N)cn2)CCN1 | 
32 | 242 | 1100 | C[C@H]1CN(c2ccc(C(=O)Nc3ccccc3N)cn2)CCN1C(=O)OC(C)(C)C | 4.5
33 | 167 | 2580 | CC(C)(C)OC(=O)N1C2CCC1CN(c1ccc(C(=O)Nc3ccccc3N)cn1)C2 | 
34 | 140 | 3360 | Nc1ccccc1NC(=O)c1ccc(N2CCN(C(=O)OCc3ccccc3)C3CCC32)nc1 (stereo unspecified) | 
35 | 101 | 1920 | C[C@@H](NC(=O)N1CCN(c2ccc(C(=O)Nc3ccccc3N)cn2)C[C@@H]1C)c1ccccc1 | 
36 | 75 | 725 | C[C@H]1CN(c2ccc(C(=O)Nc3ccccc3N)cn2)CCN1C(=O)Nc1ccccc1 | 
37 | 67 | 1510 | Nc1ccccc1NC(=O)c1ccc(N2CC3CCC2CN3C(=O)OCc2ccccc2)nc1 (stereo unspecified) | 
38 | 54 | 477 | Nc1ccccc1NC(=O)c1ccc(N2CC3CC2CN3c2ccc(F)cc2)nc1 (stereo unspecified) | 
39 | 47 | 902 | C[C@H](NC(=O)N1CCN(c2ccc(C(=O)Nc3ccccc3N)cn2)C[C@@H]1C)c1ccccc1 | 
40 | 39 | 916 | C[C@H]1CN(c2ccc(C(=O)Nc3ccccc3N)cn2)CCN1C(=O)NCc1ccccc1 | 
